From ChEMBL document CHEMBL1142077, “Inhibition of Plasmodium falciparum oocyst production by membrane-permeant cysteine protease inhibitor E64d” (2007)
Active and inactive are the calls of the source. No cut-off for these calls is given here.

Legend:
[1] = test system: Plasmodium falciparum; experiment: Inhibition of Pfs230 processing after 1 hrs in Plasmodium falciparum 3D7 at 10 uM in emergence medium; assay type: functional, organism-based
How it was run: (§1)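 Mature stage V 3D7 gametocytes preincubated 1 h at 37°C in complete RPMI 1640 with inhibitor or DMSO (saponin 0.001% present or absent during this incubation). Cells then pelleted and resuspended in an equal volume of emergence medium (10 µM xanthurenic acid, glucose, NaCl, 8 mM Tris-Cl pH 8.2) at RT. Medium harvested after 1 h and clarified by centrifugation. Readout: immunoblot with Pfs230 region A (aa 304–378) antibodies, scoring 47-kDa and 35-kDa fragments.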

[2] = test system: Plasmodium falciparum; experiment: Inhibition of Pfs230 processing after 1 hrs in Plasmodium falciparum 3D7 at 100 uM in emergence medium; assay type: functional, organism-based; how it was run: as §1
[3] = test system: Plasmodium falciparum; experiment: Inhibition of exflagellation after 1 hrs in Plasmodium falciparum 3D7 at 10 uM in emergence medium; assay type: functional, organism-based
How it was run: (§2)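 Mature 3D7 gametocytes incubated 1 h with inhibitor or an equal volume of DMSO, then pelleted. Gametogenesis triggered by adding an equal volume of emergence medium (xanthurenic acid, pH 8.2, RT). Scored on Giemsa-stained thin smears before and 15 min after the stimulus (emergence), and by bright-field observation of exflagellation centers 15–30 min after the stimulus.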

[4] = test system: Plasmodium falciparum; experiment: Inhibition of gametogenesis after 1 hrs in Plasmodium falciparum 3D7 at 10 uM in emergence medium; assay type: functional, organism-based; how it was run: as §2
[5] = test system: Plasmodium falciparum; experiment: Inhibition of Pfs230 processing after 1 hrs in Plasmodium falciparum 3D7 at 10 uM in emergence medium with 0.001% saponin; assay type: functional, organism-based; how it was run: as §1
[6] = test system: Plasmodium falciparum; experiment: Gametocyte morphology as exflagellation after 15-30 min in Plasmodium falciparum 3D7 at 100 uM for 1hr in emergence medium; assay type: functional, organism-based
[7] = test system: Plasmodium falciparum; experiment: Inhibition of oocyst production after 7 days in Anopheles stephensi SxK Nij fed human serum infected with Plasmodium falciparum NF54 stage V gametocyte at 100 uM for 30 min; assay type: functional
How it was run: (§3)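 Isolate NF54 stage V gametocytes treated for stated times with 100 µM inhibitor or DMSO, pelleted onto packed erythrocytes in normal human serum with active complement, membrane-fed (39°C) to Anopheles stephensi SxK Nij for 10 min; mosquitoes kept 7 days at 26°C. Midguts mercurochrome-stained, oocysts counted, 16 to 20 mosquitoes per feeding; geometric mean oocysts per midgut versus control; Kruskal-Wallis.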

[8] = test system: Plasmodium falciparum; experiment: Inhibition of oocyst production after 7 days in Anopheles stephensi SxK Nij fed human serum infected with Plasmodium falciparum NF54 stage V gametocyte at 100 uM for 1 hr; assay type: functional; how it was run: as §3
[9] = test system: Plasmodium falciparum; experiment: Inhibition at day 7 of Plasmodium falciparum 3D7 oocyst production in human serum at 100 uM for 1 hrs prior to feeding Anopheles stephensi SxK Nij; assay type: functional; settings: 3D7, Serum
How it was run: (§4)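 Strain 3D7 stage V gametocyte cultures treated 1 h with inhibitor or DMSO, 0.3 ml pelleted onto 150 µl packed erythrocytes, supernatant replaced by 120 µl normal human serum with active complement; membrane feeder at 39°C, mosquitoes gorge 10 min, kept 7 days at 26°C, >80% humidity. Midguts mercurochrome-stained, oocysts counted; geometric mean per midgut versus DMSO control gives percent reduction; Kruskal-Wallis.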

[10] = test system: Plasmodium falciparum; experiment: Inhibition of oocyst production after 7 days in Anopheles stephensi SxK Nij fed human serum infected with Plasmodium falciparum 3D7 stage V gametocyte at 10 uM for 1 hr; assay type: functional, organism-based; how it was run: as §4
[11] = test system: Plasmodium falciparum; experiment: Inhibition of oocyst production after 7 days in Anopheles stephensi SxK Nij fed human serum infected with Plasmodium falciparum NF54 stage V gametocyte at 100 uM for 15 min; assay type: functional; how it was run: as §3
[12] = test system: Plasmodium falciparum; experiment: Inhibition of gametogenesis after 1 hrs in Plasmodium falciparum 3D7 at 100 uM in emergence medium; assay type: functional, organism-based

Compound	Activity [1]	Activity [2]	Activity [3]	Activity [4]	Activity [5]	Activity [6]	inhibition at 100 µM [7]	inhibition at 100 µM [8]	inhibition at 100 µM [9]	Activity [10]	inhibition at 100 µM [11]	Activity [12]
CC(C)C[C@H](NC(=O)C(CCc1ccccc1)NC(=O)CF)C(=O)NC(=O)N1CCOCC1 (some centres not stated)	inactive	inactive	inactive	inactive	Active							
CCOC(=O)[C@H]1O[C@@H]1C(=O)N[C@@H](CC(C)C)C(=O)NCCC(C)C [ALOXISTATIN]						inactive	98%	100%	81%	inactive	79%	inactive
